In brackets after ≈: the same amount, converted by molar mass.
How the values were obtained:
[1] = biological target: Acetylcholinesterase (Anopheles gambiae) (UniProt Q869C3); test: Inhibition of Anopheles gambiae AChE expressed in Escherichia coli after 6 mins by Ellman assay
How it was run: (§1)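 Time-dependent inactivation of recombinant AgAChE (purified to 2,500 ± 100 U/mg) monitored by Ellman assay. Residual velocity (v/v0) was measured against incubation time at fixed inhibitor levels, and kobs came from the ln(v/v0) vs t slope. kobs at three or more [I] was plotted against [I], and the linear slope gave apparent second-order ki (mM⁻¹ min⁻¹). Final DMSO was constant at 0.1% (v/v).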

[2] = biological target: Acetylcholinesterase (Homo sapiens) (UniProt P22303); test: Inhibition of human recombinant AChE after 6 mins by Ellman assay
How it was run: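 Recombinant human AChE was assayed by Ellman method for time-dependent inactivation at fixed inhibitor concentrations. Pseudo-first-order kobs was taken from ln(v/v0) vs incubation time. Three or more inhibitor levels gave kobs vs [I], and its linear slope gave apparent ki (mM⁻¹ min⁻¹). DMSO was held at 0.1% (v/v) final.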

[3] = Selectivity ratio of Ki for Anopheles gambiae AChE to Ki for human recombinant AChE
How it was run: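 Ratio ki(Ag)/ki(h) of apparent second-order inactivation constants, both from Ellman-assay kobs vs [I] slopes using purified recombinant AgAChE and recombinant hAChE. Error in the ratio was computed by standard propagation of error.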

Anopheles gambiae [4] = test: Toxicity in Anopheles gambiae G3 assessed as mortality treated as tarsal contact using dried filter papers after 24 hrs; type: functional; settings: G3, 24 h
Anopheles gambiae [5] = test: Toxicity in anesthetized Anopheles gambiae G3 assessed as mortality treated as topical application assessed per mosquito after 24 hrs; type: functional
[6] = biological target: Acetylcholinesterase (Anopheles gambiae) (UniProt Q869C3); test: Inhibition of Anopheles gambiae AChE; settings: concentration not given here; how it was run: as §1
Anopheles gambiae [7] = test: Toxicity in Anopheles gambiae G3 assessed as mortality at 250 ug/ml treated as tarsal contact using dried filter papers after 24 hrs; type: functional
How it was run: (§2)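 Tarsal contact assay. Filter papers were treated with ethanolic carbamate solutions and dried, and adult Anopheles gambiae were exposed for 1 h. Mortality was scored after 24 h. Concentrations refer to the solutions used to treat the papers.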

Anopheles gambiae [8] = test: Toxicity in Anopheles gambiae G3 assessed as mortality at 1000 ug/ml treated as tarsal contact using dried filter papers after 24 hrs; type: functional; how it was run: as §2
[9] = Selectivity ratio of Torpedo californica AChE to human AChE
[10] = biological target: Acetylcholinesterase (Anopheles gambiae) (UniProt Q869C3); test: Inhibition of Anopheles gambiae AChE at 6 uM after 1 hr

Chain of Acetylcholinesterase (Anopheles gambiae) (Q869C3 39-737 limits assumed): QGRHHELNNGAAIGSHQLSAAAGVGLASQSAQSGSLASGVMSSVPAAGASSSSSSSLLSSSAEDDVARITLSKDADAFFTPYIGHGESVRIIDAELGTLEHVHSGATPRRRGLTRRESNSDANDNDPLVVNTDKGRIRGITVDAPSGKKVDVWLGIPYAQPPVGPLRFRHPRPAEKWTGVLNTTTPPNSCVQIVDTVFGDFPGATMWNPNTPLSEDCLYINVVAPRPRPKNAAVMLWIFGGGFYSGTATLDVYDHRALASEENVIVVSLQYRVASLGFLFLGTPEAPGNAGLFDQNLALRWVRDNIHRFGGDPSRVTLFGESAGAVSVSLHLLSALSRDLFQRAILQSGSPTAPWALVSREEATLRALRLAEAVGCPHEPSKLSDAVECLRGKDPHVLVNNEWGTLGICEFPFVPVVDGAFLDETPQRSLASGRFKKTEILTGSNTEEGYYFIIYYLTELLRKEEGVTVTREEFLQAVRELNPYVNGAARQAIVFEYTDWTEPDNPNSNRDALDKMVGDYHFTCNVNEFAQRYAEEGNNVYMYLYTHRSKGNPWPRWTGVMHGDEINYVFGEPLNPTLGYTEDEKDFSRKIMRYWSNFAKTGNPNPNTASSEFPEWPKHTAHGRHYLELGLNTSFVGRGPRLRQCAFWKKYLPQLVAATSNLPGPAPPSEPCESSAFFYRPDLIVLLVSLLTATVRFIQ
Chain of Acetylcholinesterase (Homo sapiens) (P22303 whole entry): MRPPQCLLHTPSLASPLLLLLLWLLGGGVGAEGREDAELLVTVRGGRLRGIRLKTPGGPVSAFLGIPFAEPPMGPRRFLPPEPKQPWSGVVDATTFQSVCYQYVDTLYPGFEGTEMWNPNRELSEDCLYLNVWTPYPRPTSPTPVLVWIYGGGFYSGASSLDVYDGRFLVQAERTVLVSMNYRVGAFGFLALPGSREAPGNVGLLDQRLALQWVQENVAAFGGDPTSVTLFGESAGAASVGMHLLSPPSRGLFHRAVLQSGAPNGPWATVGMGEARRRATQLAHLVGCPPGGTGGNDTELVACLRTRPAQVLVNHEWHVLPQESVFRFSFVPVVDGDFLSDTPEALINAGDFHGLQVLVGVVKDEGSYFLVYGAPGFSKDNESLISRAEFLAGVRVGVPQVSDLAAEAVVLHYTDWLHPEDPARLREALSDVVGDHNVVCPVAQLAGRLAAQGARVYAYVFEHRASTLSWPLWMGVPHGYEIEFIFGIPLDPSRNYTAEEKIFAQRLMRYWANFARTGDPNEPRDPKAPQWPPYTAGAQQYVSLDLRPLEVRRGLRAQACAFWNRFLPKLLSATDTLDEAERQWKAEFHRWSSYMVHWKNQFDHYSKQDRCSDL

Row | Compound | apparent second-order inhibition rate constant ki [1] | Kinact [2] | Ratio Ki [3] | LC50 (Anopheles gambiae [4]) | LD50 (Anopheles gambiae [5]) | inhibition [6] | Activity (Anopheles gambiae [7]) | Activity (Anopheles gambiae [8]) | Selectivity ratio [9] | inhibition [10]
1 | CCC(CC)COc1cccc(OC(=O)NC)c1 | 480 M⁻¹ s⁻¹ | 83.3 M⁻¹ s⁻¹ | 5.8 | – | – | – | – | – | – | –
2 | CNC(=O)Oc1cccc([Si](C)(C)C)c1 | 10800 M⁻¹ s⁻¹ | 1130 M⁻¹ s⁻¹ | 9.6 | – | – | – | – | – | – | –
3 | CNC(=O)Oc1ccccc1OCC1CCCCC1 | 8 M⁻¹ s⁻¹ | 3.5 M⁻¹ s⁻¹ | 2.3 | – | – | – | – | – | – | –
4 | CNC(=O)Oc1cccc(C(C)(C)C)c1 | 25200 M⁻¹ s⁻¹ | 2100 M⁻¹ s⁻¹ | 12 | 37 µg/mL (≈ 179 µM) | 4.5 ng | – | – | – | – | –
5 | CNC(=O)Oc1ccccc1SC | 1150 M⁻¹ s⁻¹ | 85 M⁻¹ s⁻¹ | 14 | – | – | – | – | – | – | –
6 | CNC(=O)Oc1cccc2c1OC(C)(C)C2 [CARBOFURAN] | 43700 M⁻¹ s⁻¹ | 7130 M⁻¹ s⁻¹ | 6.1 | 16 µg/mL (≈ 72.3 µM) | 0.85 ng | 49% | – | – | – | –
7 | CCC(C)(C)c1cccc(OC(=O)NC)c1 | 127000 M⁻¹ s⁻¹ | 13100 M⁻¹ s⁻¹ | 9.7 | 115 µg/mL (≈ 520 µM) | – | – | – | – | – | –
8 | CNC(=O)Oc1cccc2ccccc12 | – | – | – | – | – | 49% | – | – | – | –
9 | CNC(=O)Oc1ccccc1 | 45.8 M⁻¹ s⁻¹ | 3.33 M⁻¹ s⁻¹ | 13 | – | – | – | – | – | – | –
10 | CCC(C)(CC)c1cccc(OC(=O)NC)c1 | 88000 M⁻¹ s⁻¹ | 9220 M⁻¹ s⁻¹ | 9.5 | – | – | – | 72% | – | – | –
11 | CCC(C)c1cccc(OC(=O)NC)c1 (racemic) | 167000 M⁻¹ s⁻¹ | 31800 M⁻¹ s⁻¹ | 5.3 | 31 µg/mL (≈ 150 µM) | 1.6 ng | – | – | – | – | –
12 | CNC(=O)Oc1cccc(CCC(C)C)c1 | 4530 M⁻¹ s⁻¹ | 86.7 M⁻¹ s⁻¹ | 53 | 342 µg/mL (≈ 1550 µM) | – | – | – | – | – | –
13 | C=C(C)CSc1ccccc1OC(=O)NC | 6900 M⁻¹ s⁻¹ | 125 M⁻¹ s⁻¹ | 55 | 317 µg/mL (≈ 1340 µM) | 12 ng | – | – | – | – | –
14 | CNC(=O)Oc1cccc(C)c1 [METOLCARB] | 287 M⁻¹ s⁻¹ | 8.67 M⁻¹ s⁻¹ | 33 | 712 µg/mL (≈ 4310 µM) | – | – | – | – | – | –
15 | CCCc1cccc(OC(=O)NC)c1 | 14700 M⁻¹ s⁻¹ | 1060 M⁻¹ s⁻¹ | 14 | 41 µg/mL (≈ 212 µM) | – | – | – | – | – | –
16 | CCC(CC)COc1ccccc1OC(=O)NC | 4250 M⁻¹ s⁻¹ | 8 M⁻¹ s⁻¹ | 530 | – | 81 ng | – | – | 27% | – | –
17 | CNC(=O)Oc1ccccc1C | 21.8 M⁻¹ s⁻¹ | 4 M⁻¹ s⁻¹ | 5.4 | – | – | – | – | – | – | –
18 | CC[Si](C)(C)c1cccc(OC(=O)NC)c1 | 25200 M⁻¹ s⁻¹ | 1830 M⁻¹ s⁻¹ | 14 | 169 µg/mL (≈ 712 µM) | 8 ng | – | – | – | – | –

Row | Compound | apparent second-order inhibition rate constant ki [1] | Kinact [2] | Ratio Ki [3] | LC50 (Anopheles gambiae [4]) | LD50 (Anopheles gambiae [5]) | inhibition [6] | Activity (Anopheles gambiae [7]) | Activity (Anopheles gambiae [8]) | Selectivity ratio [9] | inhibition [10]
19 | CNC(=O)Oc1ccccc1SCC(C)C | 8770 M⁻¹ s⁻¹ | 108 M⁻¹ s⁻¹ | 81 | 212 µg/mL (≈ 886 µM) | 10 ng | – | – | – | – | –
20 | CNC(=O)Oc1cccc(CC(C)C)c1 | 2580 M⁻¹ s⁻¹ | 91.7 M⁻¹ s⁻¹ | 28 | – | – | – | – | – | – | –
21 | CCC(CC)CCc1ccccc1OC(=O)NC | 1260 M⁻¹ s⁻¹ | 12.5 M⁻¹ s⁻¹ | 100 | – | – | – | – | – | – | –
22 | CNC(=O)Oc1ccccc1OCC1CCCC1 | 163 M⁻¹ s⁻¹ | 4.67 M⁻¹ s⁻¹ | 36 | – | – | – | – | – | – | –
23 | CCN(C)C(=O)Oc1cccc([C@H](C)N(C)C)c1 | – | – | – | – | – | – | – | – | 1500 | –
24 | CCCC(C)(C)c1cccc(OC(=O)NC)c1 | 112000 M⁻¹ s⁻¹ | 22700 M⁻¹ s⁻¹ | 4.9 | 236 µg/mL (≈ 1000 µM) | – | – | – | – | – | –
25 | CCC(C)COc1ccccc1OC(=O)NC (racemic) | 2080 M⁻¹ s⁻¹ | 9.67 M⁻¹ s⁻¹ | 216 | 445 µg/mL (≈ 1880 µM) | 33 ng | – | – | – | – | –
26 | CNC(=O)Oc1ccccc1OCC(C)C | 880 M⁻¹ s⁻¹ | 10.8 M⁻¹ s⁻¹ | 81 | 290 µg/mL (≈ 1300 µM) | 19 ng | – | – | – | – | –
27 | CNC(=O)Oc1cccc2c1OC(C)(C)O2 [BENDIOCARB] | 14000 M⁻¹ s⁻¹ | 1850 M⁻¹ s⁻¹ | 7.6 | 16 µg/mL (≈ 71.7 µM) | 0.74 ng | 49% | – | – | – | –
28 | C[N+](C)(C)CCCCCCCCCCCCCCCCCCSS(C)(=O)=O | – | – | – | – | – | – | – | – | – | > 95%
29 | CNC(=O)Oc1ccccc1OC(C)C [PROPOXUR] | 4430 M⁻¹ s⁻¹ | 283 M⁻¹ s⁻¹ | 16 | 39 µg/mL (≈ 186 µM) | 3.2 ng | 49% | – | – | – | –
30 | CNC(=O)Oc1cccc(C(C)(C)C(F)(F)F)c1 | 26300 M⁻¹ s⁻¹ | 2320 M⁻¹ s⁻¹ | 11 | 61 µg/mL (≈ 233 µM) | – | – | – | – | – | –
31 | CCC(CC)CSc1ccccc1OC(=O)NC | 30800 M⁻¹ s⁻¹ | 242 M⁻¹ s⁻¹ | 130 | – | 10 ng | – | – | 27% | – | –
32 | C=C(C)COc1ccccc1OC(=O)NC | 1040 M⁻¹ s⁻¹ | 12.3 M⁻¹ s⁻¹ | 84 | – | – | – | – | – | – | –
33 | CNC(=O)Oc1cccc(C(C)C)c1 | 54500 M⁻¹ s⁻¹ | 6380 M⁻¹ s⁻¹ | 8.5 | – | – | – | – | – | – | –
34 | CCC(C)CSc1ccccc1OC(=O)NC (racemic) | 13400 M⁻¹ s⁻¹ | 280 M⁻¹ s⁻¹ | 48 | – | – | – | – | – | – | –
35 | CCCCc1cccc(OC(=O)NC)c1 | 12400 M⁻¹ s⁻¹ | 535 M⁻¹ s⁻¹ | 23 | 237 µg/mL (≈ 1140 µM) | – | – | – | – | – | –
36 | CCC(C)(c1cccc(OC(=O)NC)c1)C(F)(F)F (racemic) | 54500 M⁻¹ s⁻¹ | 6250 M⁻¹ s⁻¹ | 8.7 | 68 µg/mL (≈ 247 µM) | – | – | – | – | – | –
